Calls of active or inactive are those of the source. The rule behind the calls is not given here.
Columns and labels:
[1] = Cytotoxicity against human Li23 cells by WST assay
Hepatitis C virus [2] = assay: Inhibition of HCV RNA replication in human Li23 cells (ORL8 system) by renilla luciferase reporter gene based replication assay; assay type: functional, organism-based, Hepacivirus hominis
[3] = Selectivity index, ratio of CC50 against human Li23 cells to EC50 against HCV RNA replication in human Li23 cells
Procedure, shortened: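 SI was calculated as CC50/EC50. CC50 in Li23 cells came from a WST-1 assay. EC50 came from the ORL8 genome-length HCV RNA Renilla luciferase replication assay. All assays were done in triplicate.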

Li23 = assay: Induction of ROS generation in human Li23 cells (ORL8 system); assay type: functional, cell-based
Procedure, shortened: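 ROS production in the ORL8 genome-length HCV RNA replicon system (Li23 cells) was measured by FACS analysis at a series of compound concentrations.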

Hepatitis C virus [4] = assay: Inhibition of HCV RNA replication in human Li23 cells (ORL8 system) at 5 uM in presence of 10 to 200 uM vitamin E by renilla luciferase reporter gene based replication assay; assay type: functional, organism-based; details: Hepacivirus hominis
Procedure, shortened: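 Genome-length HCV RNA replication was measured by Renilla luciferase in ORL8 (Li23) cells. Vitamin E was given at various concentrations, with the test compound absent or present at 5 µM. Assays were done in triplicate.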

Hepatitis C virus [5] = assay: Potentiation of 1 IU/mL IFN-alpha and 6.3 uM ribavirin-induced inhibition of HCV RNA replication in human Li23 cells (ORL8 system) by renilla luciferase reporter gene based replication assay; assay type: functional, organism-based; details: Hepacivirus hominis
Procedure, shortened: (§1)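 Genome-length HCV RNA replication was read by Renilla luciferase in ORL8 (Li23) cells. Increasing compound concentrations were combined with IFN-α alone (1 IU/mL) or with IFN-α plus ribavirin (1 IU/mL + 6.3 µM; 4 IU/mL + ribavirin also tested). Assays were done in triplicate.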

Hepatitis C virus [6] = assay: Potentiation of 1 IU/mL IFN-alpha-induced inhibition of HCV RNA replication in human Li23 cells (ORL8 system) by renilla luciferase reporter gene based replication assay; assay type: functional, organism-based; details: Hepacivirus hominis; procedure, shortened: as §1
Hepatitis C virus [7] = assay: Inhibition of HCV RNA replication in human HuH7 cells (OR6 system) by renilla luciferase reporter gene based replication assay; assay type: functional, organism-based, Hepacivirus hominis; details: Huh-7
Procedure, shortened: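 The OR6 system carries genome-length HCV RNA with a Renilla luciferase reporter in HuH-7 hepatoma cells. Replication inhibition was measured and EC50 determined from runs done in triplicate.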

Hepatitis C virus [8] = assay: Inhibition of HCV RNA replication in human Li23 cells (ORL8 system) in presence of 1 IU/mL IFN-alpha by renilla luciferase reporter gene based replication assay; assay type: functional, organism-based; details: Hepacivirus hominis
Procedure, shortened: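 Li23 human hepatoma cells carrying replicating genome-length HCV RNA with a Renilla luciferase reporter (ORL8). Test compound given at a range of concentrations together with IFN-alpha at 1 IU/mL, with a vehicle control. HCV RNA replication read as luciferase reporter activity. Assays run in triplicate.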

Structure (SMILES) | CC50 [1] [µM] | EC50 (Hepatitis C virus [2]) [µM] | Ratio CC50/EC50 [3] | also measured
CN(C(=O)c1ccccc1)c1ccccc1C(O)(C(F)(F)F)C(F)(F)F | > 20 | > 20 |  | 
CN(C(=O)c1cccnc1)c1ccc(C(O)(C(F)(F)F)C(F)(F)F)cc1 | 63 | 45 | 1.4 | 
CCCC(=O)N(C)c1ccc(C(O)(C(F)(F)F)C(F)(F)F)cc1 | > 100 | 3.8 |  | 
CN(C(=O)c1cccs1)c1ccc(C(O)(C(F)(F)F)C(F)(F)F)cc1 | 33 | 2.6 | 13 | 
COc1ccc(S(=O)(=O)N(C)c2ccc(C(O)(C(F)(F)F)C(F)(F)F)cc2)cc1 | 7.9 | 1.4 | 5.6 | 
CCN(C(=O)c1ccccc1)c1ccc(C(O)(C(F)(F)F)C(F)(F)F)cc1 | 19 | 0.78 | 24 | 
CC(=O)N(C)c1ccc(C(O)(C(F)(F)F)C(F)(F)F)cc1 | 40 | 14 | 2.9 | 
Cc1ccc(C(=O)N(C)c2ccc(C(O)(C(F)(F)F)C(F)(F)F)cc2)cc1 | 26 | 10 | 2.6 | 
CN(Cc1ccccc1)c1ccc(C(O)(C(F)(F)F)C(F)(F)F)cc1 | 13 | 3 | 4.3 | 
CN(c1ccc(C(O)(C(F)(F)F)C(F)(F)F)cc1)S(=O)(=O)c1ccccc1 | 16 | 0.19 | 84 | Activity (Li23): Dose-dependent effect; inhibition (Hepatitis C virus [4]): inactive; Activity (Hepatitis C virus [5]): Dose-dependent effect; IC60 (Hepatitis C virus [2]): 5 µM; Activity (Hepatitis C virus [6]): Dose-dependent effect
CN(C(=O)c1ccccn1)c1ccc(C(O)(C(F)(F)F)C(F)(F)F)cc1 | > 100 | > 100 |  | 
CN(C(=O)c1ccccc1)c1ccc(C(O)(C(F)(F)F)C(F)(F)F)cc1 | 65 | 0.32 | 203 | EC50 (Hepatitis C virus [7]): > 20 µM
O=C(c1ccccc1)N(Cc1ccccc1)c1ccc(C(O)(C(F)(F)F)C(F)(F)F)cc1 | 7.5 | 2.9 | 2.6 | 
Cc1cccc(S(=O)(=O)N(C)c2ccc(C(O)(C(F)(F)F)C(F)(F)F)cc2)c1 | 11 | 0.35 | 31 | 
Cc1cccc(C(=O)N(C)c2ccc(C(O)(C(F)(F)F)C(F)(F)F)cc2)c1 | 20 | 5.8 | 3.4 | 
CN(c1ccc(C(O)(C(F)(F)F)C(F)(F)F)cc1)S(=O)(=O)c1cccc(F)c1 | 19 | 0.36 | 53 | 
CN(C(=O)c1ccccc1)c1ccc(C(OCCO)(C(F)(F)F)C(F)(F)F)cc1 | > 20 | 11 |  | 

Structure (SMILES) | CC50 [1] [µM] | EC50 (Hepatitis C virus [2]) [µM] | Ratio CC50/EC50 [3] | also measured
NC(=O)c1ncn([C@@H]2O[C@H](CO)[C@@H](O)[C@H]2O)n1 [RIBAVIRIN] |  | 8.7 |  | inhibition (Hepatitis C virus [8]): Active
CN(c1ccc(C(O)(C(F)(F)F)C(F)(F)F)cc1)S(=O)(=O)c1ccccc1Br | 9.1 | 0.5 | 18 | 
CCCN(C(=O)c1ccccc1)c1ccc(C(O)(C(F)(F)F)C(F)(F)F)cc1 | 15 | 3.5 | 4.3 | 
Cc1ccc(S(=O)(=O)N(C)c2ccc(C(O)(C(F)(F)F)C(F)(F)F)cc2)cc1 | 15 | 0.44 | 34 | 
Cc1ccccc1S(=O)(=O)N(C)c1ccc(C(O)(C(F)(F)F)C(F)(F)F)cc1 | 12 | 0.36 | 33 | 
CN(c1ccc(C(O)(C(F)(F)F)C(F)(F)F)cc1)S(=O)(=O)c1ccccc1Cl | 15 | 0.17 | 88 | 
O=C(Nc1ccc(C(O)(C(F)(F)F)C(F)(F)F)cc1)c1ccccc1 | 12 | 4.1 | 2.9 | 
CN(C(=O)C12CC3CC(CC(C3)C1)C2)c1ccc(C(O)(C(F)(F)F)C(F)(F)F)cc1 | 17 | 1 | 17 | 
Cc1cc(C(O)(C(F)(F)F)C(F)(F)F)ccc1N(C)C(=O)c1ccccc1 | 9 | 1.7 | 5.3 | 
CN(C(=O)c1ccsc1)c1ccc(C(O)(C(F)(F)F)C(F)(F)F)cc1 | 44 | 17 | 2.6 | 
CCCCC(=O)N(C)c1ccc(C(O)(C(F)(F)F)C(F)(F)F)cc1 | 26 | 2.3 | 11 | 
CN(C(=O)Cc1ccccc1)c1ccc(C(O)(C(F)(F)F)C(F)(F)F)cc1 | 27 | > 100 |  | 
CN(C(=O)C1CCCCC1)c1ccc(C(O)(C(F)(F)F)C(F)(F)F)cc1 | 20 | 0.23 | 87 | 
CN(C(=O)Nc1ccccc1)c1ccc(C(O)(C(F)(F)F)C(F)(F)F)cc1 | > 20 | 5.7 |  | 
COc1cccc(S(=O)(=O)N(C)c2ccc(C(O)(C(F)(F)F)C(F)(F)F)cc2)c1 | 13 | 2.1 | 6.2 | 
Cc1cc(N(C)C(=O)c2ccccc2)ccc1C(O)(C(F)(F)F)C(F)(F)F | 87 | > 100 |  | 
Cc1ccccc1C(=O)N(C)c1ccc(C(O)(C(F)(F)F)C(F)(F)F)cc1 | 38 | 17 | 2.2 | 

— ChEMBL document CHEMBL3352101, “Synthesis and inhibitory activity on hepatitis C virus RNA replication of 4-(1,1,1,3,3,3-hexafluoro-2-hydroxy-2-propyl)aniline analogs” (Bioorg Med Chem Lett, 2014)
